From ChEMBL document CHEMBL4699630, “Discovery of novel pyrazolo[3,4-b]pyridine scaffold-based derivatives as potential PIM-1 kinase inhibitors in breast cancer MCF-7 cells” (Bioorg Med Chem, 2020) come the findings set out here.

Test [1] has as its system MDA-MB-231. Kind of test: Cytotoxicity against Non-ERalpha-dependent human MDA-MB-231 cells assessed as reduction in cell viability incubated for 48 hrs by MTT assay. The test is classed as functional, cell-based. The conditions noted are these: MDA-MB-231, 48 h. In short, it runs like this:
(§1)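 Cells grown by standard culture protocols, then exposed for 48 h to serial concentrations (0.1, 1, 10, 100, 1000; unit not given) of each compound. Survival read by absorbance at 570 nm and expressed as % viability = A sample/A control ×100. IC50 fitted from concentration versus % survival; mean ± SEM of three independent values.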
(In general: Tetrazolium dyes change colour on reduction, which living cells bring about.)

Test [2] has as its system MCF7. Kind of test: Cytotoxicity against ERalpha-dependent human MCF7 cells assessed as reduction in cell viability incubated for 48 hrs by MTT assay. Type of test: functional, cell-based. The conditions noted are these: MCF7, 48 h. An outline of the steps:
as §1

In test [3] the test system is MCF-10A. Kind of test: Cytotoxicity against human MCF-10A cells assessed as reduction in cell viability incubated for 48 hrs by MTT assay. Type of test: cell-based. An outline of the steps:
as §1

Test [4] addresses Serine/threonine-protein kinase pim-1 (Homo sapiens, UniProt P11309). Kind of test: Inhibition of recombinant human GST-tagged PIM1 by ELISA. In short, it runs like this:
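PIM-1 kinase activity measured with the HTScan Pim-1 kinase assay kit, following the kit instructions. Compounds dissolved in DMSO and tested at four serial concentrations; IC50 derived from these.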
In general terms: ELISA stands for enzyme-linked immunosorbent assay.

The nature of test [5]: Upregulation of MDM2 gene expression in human MCF7 cells at 5.61 uM incubated for 48 hrs by RT-PCR analysis relative to control. Type of test: functional.
Test [6] has as its system MCF7. In words: Induction of apoptosis in human MCF7 cells assessed as fold decrease in BCL2 gene expression at 5.61 uM incubated for 48 hrs by RT-PCR analysis relative to control. The test is classed as functional.
In test [7] the test system is MCF7. In words: Induction of apoptosis in human MCF7 cells assessed as fold increase in caspase-3 gene expression at 5.61 uM incubated for 48 hrs by RT-PCR analysis relative to control. Type of test: functional.
Test [8] deals with MCF7. Kind of test: Induction of cell cycle arrest in human MCF7 cells assessed as accumulation of cells at G2/M phase at 5.61 uM incubated for 48 hrs by propidium iodide staining based flow cytometric analysis (reference value: 12.26 %). Type of test: functional.
Test [9] can be described thus: Upregulation of PUMA gene expression in human MCF7 cells at 5.61 uM incubated for 48 hrs by RT-PCR analysis relative to control. The test is classed as functional.
The test system of test [10] is MCF7. In words: Induction of apoptosis in human MCF7 cells assessed as early apoptotic cells at 5.61 uM incubated for 48 hrs by Annexin V-FITC/propidium iodide staining based flow cytometric analysis (reference value: 0.43 %). Type of test: functional.
For test [11], the system named is MCF7. In words: Induction of apoptosis in human MCF7 cells assessed as fold increase in caspase-9 gene expression at 5.61 uM incubated for 48 hrs by RT-PCR analysis relative to control. The test is classed as functional.
In test [12] the test system is MCF7. In words: Induction of apoptosis in human MCF7 cells assessed as late apoptotic cells at 5.61 uM incubated for 48 hrs by Annexin V-FITC/propidium iodide staining based flow cytometric analysis (reference value: 0.16 %). Type of test: functional. (In flow cytometry, cells or beads pass a laser one at a time.)
Test [13] deals with MCF7. In words: Induction of cell cycle arrest in human MCF7 cells assessed as accumulation of cells at preG1 phase at 5.61 uM incubated for 48 hrs by propidium iodide staining based flow cytometric analysis (reference value: 1.64 %). Type of test: functional.
The test system of test [14] is MCF7. Kind of test: Induction of apoptosis in human MCF7 cells assessed as increase in necrotic cells at 5.61 uM incubated for 48 hrs by Annexin V-FITC/propidium iodide staining based flow cytometric analysis relative to control. Type of test: functional.
Test [15] can be described thus: Upregulation of P53 gene expression in human MCF7 cells at 5.61 uM incubated for 48 hrs by RT-PCR analysis relative to control. Type of test: functional.
Test [16] deals with MCF7. Kind of test: Induction of apoptosis in human MCF7 cells assessed as increase in total apoptotic cells at 5.61 uM incubated for 48 hrs by Annexin V-FITC/propidium iodide staining based flow cytometric analysis relative to control. Type of test: functional.
Test [17] is described as follows: Downregulation of PIM1 gene expression in human MCF7 cells at 5.61 uM incubated for 48 hrs by RT-PCR analysis relative to control. Type of test: functional.
For test [18], the system named is MCF7. In words: Induction of apoptosis in human MCF7 cells assessed as necrotic cells at 5.61 uM incubated for 48 hrs by Annexin V-FITC/propidium iodide staining based flow cytometric analysis (reference value: 1.05 %). Type of test: functional.
The test system of test [19] is MCF7. Kind of test: Induction of cell cycle arrest in human MCF7 cells assessed as accumulation of cells at G0/G1 phase at 5.61 uM incubated for 48 hrs by propidium iodide staining based flow cytometric analysis (reference value: 43.92 %). The test is classed as functional.

pIC50: −log10 of the molar value.

Sequence of Serine/threonine-protein kinase pim-1 (P11309 whole entry): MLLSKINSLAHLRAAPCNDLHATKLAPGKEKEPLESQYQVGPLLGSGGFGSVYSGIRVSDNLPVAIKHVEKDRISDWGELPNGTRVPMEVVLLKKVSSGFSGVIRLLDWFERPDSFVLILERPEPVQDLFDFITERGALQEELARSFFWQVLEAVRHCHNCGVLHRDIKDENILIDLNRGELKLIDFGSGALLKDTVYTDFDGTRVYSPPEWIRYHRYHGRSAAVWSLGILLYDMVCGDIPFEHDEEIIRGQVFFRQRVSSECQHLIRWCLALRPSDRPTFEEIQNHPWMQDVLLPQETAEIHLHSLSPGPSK

As a reminder, the pIC50 is the IC50 on a negative log10 scale, so that one unit is a factor of ten. As to `N#Cc1c(N)nc2nn3c4ccc5ccccc5c4nnc3c2c1-c1ccc(-c2c(C#N)c(N)nc3nn4c(nnc5ccc6ccccc6c54)c23)cc1`, the pIC50 in test [1] is 4.36; in [2], 4.94.

In the case of `CC(=O)c1nnc2c3c(-c4ccccc4Cl)c(C#N)c(O)nc3nn2c1C`, the pIC50 in test [1] was 4.68; in [2], 4.83.

In the case of `N#Cc1c(N)nc2[nH]nc(N)c2c1-c1ccc(-c2c(C#N)c(N)nc3[nH]nc(N)c23)cc1`, the pIC50 in test [1] is 4.45; in test [3] it was 4.36; in test [2], 4.75.

Take `N#Cc1c(-c2ccccc2Cl)c2c(nn3c4ccc(O)cc4nnc23)[nH]c1=O`: the pIC50 in test [1] is 4.61; in [3], at most 4.30; in [4] it was 6.95; in test [2], 5.00.

For `N#Cc1c(N)nc(Sc2ccccc2)c(C#N)c1-c1ccc(-c2c(C#N)c(N)nc(Sc3ccccc3)c2C#N)cc1`, the results for the pIC50 in test [3] and in test [2] were 4.31 and 4.78, respectively.

For the molecule `N#Cc1nnc2c3c(-c4ccccc4Cl)c(C#N)c(O)nc3nn2c1O`, the negative logarithm of the IC50 (pIC50) in test [1] was 4.97; in test [2], 4.56.

Consider `N#Cc1c(N)nc2[nH]nc(N)c2c1-c1ccccc1Cl`, for which the pIC50 is 4.69 in test [3] and 4.44 in [2].

As to `N#Cc1c(-c2ccccc2Cl)c2c(N/N=C3\C=CC(=O)c4ccccc43)n[nH]c2[nH]c1=O`, the negative logarithm of the IC50 (pIC50) in [1] was at most 4.30; in [3] it was at most 4.30; in [4] it was 7.02; in test [2], 5.06.

Take `N#Cc1c(N)nc2[nH]nc(N)c2c1-c1cccc(Cl)c1`: in test [2], the negative-log IC50 (pIC50) is at most 4.30.

With `Cn1nc(N)c2c(-c3ccccc3Cl)c(C#N)c(N)nc21`, the pIC50 in test [3] is 4.27.

For `N#Cc1c(-c2ccccc2Cl)c2c(nn3c4ccc5ccccc5c4nnc23)[nH]c1=O`, the negative-log IC50 (pIC50) in test [1] was 5.01; in test [2], at most 4.30.

Take `N#Cc1nnc2c3c(-c4ccccc4Cl)c(C#N)c(=O)[nH]c3nn2c1N`: the pIC50 in [1] was at most 4.30; in test [3], at most 4.30; in [4], 7.37; in test [2] it was 5.16.

As to `CCOC(=O)c1nnc2c3c(-c4ccccc4Cl)c(C#N)c(=O)[nH]c3nn2c1O`, the “fold change (FC)” value was found to be 3.9 in [5]; 0.41 in test [6]; 7.9 in test [7]; 6.32 in test [9]; 6.56 in test [11]; 10.5 in test [14]. Also, the “fold change (FC)” value worked out at 4.2 in test [15], 19.17 in [16] and 0.25 in test [17]. For the same molecule, the Activity is listed as 34.58% in [8]; 3.93% in test [10]; 16.29% in [12]; 31.25% in test [13]; 11.03% in [18]; 35.66% in [19]. Besides, the pIC50 was 4.41 in [1], 4.33 in [3], 7.59 in [4] and 5.25 in test [2].

As for `Cn1nc(N)c2c(-c3ccc(-c4c(C#N)c(N)nc5c4c(N)nn5C)cc3)c(C#N)c(N)nc21`, the pIC50 in test [3] and in [2] was at most 4.30 in each case.

`N#Cc1c(O)nc2nn3c4cc(O)ccc4nnc3c2c1-c1ccccc1Cl`: the negative logarithm of the IC50 (pIC50) is 4.40 in test [1], at most 4.30 in test [3], 7.06 in [4] and 5.04 in [2].

Regarding `O=c1[nH]cc(F)c(=O)[nH]1` [FLUOROURACIL], the values for the negative-log IC50 (pIC50) in test [1], in test [3] and in test [2] were 4.80, 4.40 and 5.24, respectively.
